What was measured:
A-375 = test: Cytotoxicity against human A375 cells by MTT assay; type: functional, cell-based
How it was run: (§1)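 Log-phase cells were diluted to 40,000–50,000 cells/mL in medium with 10% FBS, 2 mM glutamine and antibiotics (37 °C, 5% CO₂). They were seeded in 96-well plates and treated with a range of doses. MTT was added for 4 h, the formazan was dissolved in DMSO, and absorbance was read at 590 nm.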

[1] = Cytotoxicity against human LO2 cells by MTT assay; type: cell-based; details: L02; how it was run: as §1
K562 = test: Cytotoxicity against human K562 cells by MTT assay; type: functional, cell-based; how it was run: as §1
HepG2 [2] = test: Cytotoxicity against human HepG2 cells by MTT assay; type: functional, cell-based; how it was run: as §1
SK-OV-3 = test: Cytotoxicity against human SKOV3 cells by MTT assay; type: functional, cell-based
HCT-15 = test: Cytotoxicity against human HCT15 cells by MTT assay; type: functional, cell-based
[3] = Cytotoxicity against human H460 cells by MTT assay; type: functional, cell-based; details: NCI-H460
HepG2 [4] = test: Antitumor activity against human HepG2 cells xenografted in Balb/C mouse assessed as tumor volume T/C ratio at 5 mg/kg administered every 4 days for 3 weeks measured on day 20 relative to control
MCF7 = test: Cytotoxicity against human MCF7 cells by MTT assay; type: functional, cell-based
[5] = Cytotoxicity against mouse C26 cells by MTT assay; type: functional, cell-based
A2780 = test: Cytotoxicity against taxol-resistant human A2780 cells by MTT assay; type: functional, cell-based
Bel-7402 = test: Cytotoxicity against human Bel7402 cells by MTT assay; type: functional, cell-based
[6] = Cytotoxicity against human MCF7/ADR cells by MTT assay; type: functional, cell-based; details: NCI/ADR-RES
[7] = Cytotoxicity against human SPC-A1 cells by MTT assay; type: functional, cell-based; details: SPCA1
SK-HEP1 = test: Cytotoxicity against human SKHEP1 cells by MTT assay; type: functional, cell-based
[8] = Cytotoxicity against human ES2 cells by MTT assay; type: functional, cell-based; details: ES-2
HepG2 [9] = test: Antitumor activity against human HepG2 cells xenografted in Balb/C mouse assessed as tumor growth inhibition rate at 5 mg/kg administered every 4 days for 3 weeks measured on day 20; type: functional; details: read-out: TGI
How it was run: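 HepG2 cells (5 × 10⁶/mouse) in HBSS implanted in the right flank of 5–6-week-old female Balb/C and athymic nude mice, six per group. Dosing began once tumors reached ~100 mm³: three weeks at 2.5, 5 or 10 mg/kg every two days, or Taxol 5 mg/kg every four days; controls got physiological saline. Tumor volume = π/6 × length × width². T/C (%) = treated/control tumor volume × 100. Inhibition = (1 − treated/control tumor weight) × 100.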

DU-145 = test: Cytotoxicity against human DU145 cells by MTT assay; type: functional, cell-based
PC-3 = test: Cytotoxicity against human PC3 cells by MTT assay; type: functional, cell-based
HCT-8 = test: Cytotoxicity against taxol-resistant human HCT8 cells by MTT assay; type: functional, cell-based
Tubulin (Sus scrofa) [10] = target: T1, Tubulin (Sus scrofa) (UniProt P02554+P02550); test: Stabilization of purified pig brain tubulin polymerization at 20 uM measured every 30 seconds by spectrophotometry
T1 sequence (P02550 whole entry, looked up): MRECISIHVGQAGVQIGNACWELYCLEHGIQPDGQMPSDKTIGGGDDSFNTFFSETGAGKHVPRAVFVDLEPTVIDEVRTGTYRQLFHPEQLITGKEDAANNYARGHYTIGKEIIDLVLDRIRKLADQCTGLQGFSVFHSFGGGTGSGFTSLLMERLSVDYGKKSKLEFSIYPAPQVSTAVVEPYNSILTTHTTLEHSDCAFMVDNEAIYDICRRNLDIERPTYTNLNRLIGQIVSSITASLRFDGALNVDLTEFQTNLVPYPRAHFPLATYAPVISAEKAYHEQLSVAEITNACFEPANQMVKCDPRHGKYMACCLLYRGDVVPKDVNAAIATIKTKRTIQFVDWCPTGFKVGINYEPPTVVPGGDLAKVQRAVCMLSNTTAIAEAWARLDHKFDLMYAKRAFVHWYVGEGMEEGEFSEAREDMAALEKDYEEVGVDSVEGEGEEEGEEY
T1 sequence (P02554 whole entry, looked up): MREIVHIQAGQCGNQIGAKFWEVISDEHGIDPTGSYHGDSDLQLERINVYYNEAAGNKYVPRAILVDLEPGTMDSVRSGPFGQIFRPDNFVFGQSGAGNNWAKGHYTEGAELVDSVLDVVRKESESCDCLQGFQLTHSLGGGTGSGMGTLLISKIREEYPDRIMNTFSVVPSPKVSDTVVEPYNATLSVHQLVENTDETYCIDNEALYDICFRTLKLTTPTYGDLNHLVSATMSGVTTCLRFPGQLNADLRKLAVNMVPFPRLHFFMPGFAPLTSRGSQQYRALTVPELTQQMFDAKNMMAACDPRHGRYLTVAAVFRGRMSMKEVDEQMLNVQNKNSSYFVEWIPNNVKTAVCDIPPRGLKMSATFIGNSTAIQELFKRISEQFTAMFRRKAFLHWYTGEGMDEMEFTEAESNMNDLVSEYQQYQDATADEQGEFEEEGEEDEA
How it was run: (§2)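 It was pre-incubated 5 min with compound (5, 10, 20 μM), Taxol (5, 20 μM) or DMSO. GTP was added to 1 mM final to start assembly, followed as the rise in absorbance at 340 nm at 37 °C.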

Tubulin (Sus scrofa) [11] = target: T1, Tubulin (Sus scrofa); test: Stabilization of purified pig brain tubulin polymerization at 5 uM measured every 30 seconds by spectrophotometry; how it was run: as §2
NCI-H358 = test: Cytotoxicity against human NCI-H358 cells by MTT assay; type: functional, cell-based
HT-29 = test: Cytotoxicity against human HT-29 cells by MTT assay; type: functional, cell-based

Row | SMILES | IC50 (A-375) [µM] | IC50 [1] [µM] | IC50 (K562) [µM] | IC50 (HepG2 [2]) [µM] | further results
1 | COc1ccc(/C=C/C(=O)c2ccc(OC)c3c2OC(C)(C)C=C3)cc1OCCN1CCOCC1 | 8.2 | > 10 | 8.35 | > 10 | –
2 | COc1ccc(/C=C/C(=O)Oc2cc(/C=C/C(=O)c3ccc(OC)c4c3OC(C)(C)C=C4)ccc2OC)cc1 | 2.63 | 18 | 0.38 | 0.43 | –
3 | COc1ccc(/C=C/C(=O)c2ccc(OC)c3c2OC(C)(C)C=C3)cc1OC(=O)CCl | 0.45 | > 10 | 0.4 | 0.12 | –
4 | COc1ccc(/C=C/C(=O)c2ccc(OC)c3c2OC(C)(C)C=C3)cc1 [MILLEPACHINE] | 3.58 | > 20 | – | – | –
5 | COc1ccc(/C=C/C(=O)c2ccc(OC)c3c2OC(C)(C)C=C3)cc1OS(=O)(=O)Cc1ccccc1 | > 10 | > 10 | > 10 | > 10 | –
6 | CC(=O)O[C@H]1C(=O)[C@@]2(C)[C@H]([C@H](OC(=O)c3ccccc3)[C@]3(O)C[C@H](OC(=O)[C@H](O)[C@@H](NC(=O)c4ccccc4)c4ccccc4)C(C)=C1C3(C)C)[C@]1(OC(C)=O)CO[C@@H]1C[C@@H]2O [PACLITAXEL] | – | – | – | – | IC50 (SK-OV-3): 0.1 µM; IC50 (HCT-15): 0.12 µM; IC50 [3]: 24 µM; T/C at 5 mg/kg (HepG2 [4]): 32.4%; IC50 (MCF7): 0.66 µM; IC50 [5]: 1.05 µM; IC50 (A2780): 8.25 µM; IC50 (Bel-7402): > 2 µM; IC50 [6]: 6.9 µM; IC50 [7]: 5.3 µM; IC50 (SK-HEP1): 0.24 µM; IC50 [8]: 0.1 µM; inhibition in vivo at 5 mg/kg (HepG2 [9]): 59.1%; IC50 (DU-145): 0.03 µM; IC50 (PC-3): 0.14 µM; IC50 (HCT-8): 13.3 µM; Activity (Tubulin (Sus scrofa) [10]): 23.8%; Activity (Tubulin (Sus scrofa) [11]): 6.3%; IC50 (NCI-H358): 0.01 µM; IC50 (HT-29): 0.45 µM
7 | C#CCOc1cc(/C=C/C(=O)c2ccc(OC)c3c2OC(C)(C)C=C3)ccc1OC | > 10 | > 10 | > 10 | > 10 | –
8 | COc1ccc(/C=C/C(=O)c2ccc(OC)c3c2OC(C)(C)C=C3)cc1OC(=O)C1CC1 | 0.38 | > 10 | 0.41 | 0.22 | –
9 | COc1ccc(/C=C/C(=O)c2ccc(OC)c3c2OC(C)(C)C=C3)cc1OCCO | 9.6 | > 10 | > 10 | > 10 | –
10 | COc1ccc(/C=C/C(=O)c2ccc(OC)c3c2OC(C)(C)C=C3)cc1OC(=O)Cc1cccc(C(F)(F)F)c1 | 0.48 | > 10 | 0.29 | 0.57 | –
11 | C=CCOc1cc(/C=C/C(=O)c2ccc(OC)c3c2OC(C)(C)C=C3)ccc1OC | > 10 | > 20 | > 10 | > 10 | –
12 | C=CC(=O)Oc1cc(/C=C/C(=O)c2ccc(OC)c3c2OC(C)(C)C=C3)ccc1OC | 0.39 | > 10 | 0.3 | 0.16 | –
13 | COc1cccc(C(=O)Oc2cc(/C=C/C(=O)c3ccc(OC)c4c3OC(C)(C)C=C4)ccc2OC)c1 | 0.8 | > 10 | 0.79 | 0.87 | –
14 | COc1ccc(/C=C/C(=O)c2ccc(OC)c3c2OC(C)(C)C=C3)cc1OCCN1CCCCC1 | 3 | 9.15 | 2.08 | 4.4 | –
